Assays:
[1] = Inhibition of ATP-stimulated [Ca2+] influx into macrophages loaded with fluorescent indicator fura-2-acetoxymethyl at 50 nM concentration of compound; type: functional; conditions: Homo sapiens
Method in brief: (§1)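 Washed human macrophage cells (10⁶/mL) in HEPES-buffered saline were loaded with fura-2 acetoxymethyl ester for 20 min at 37 °C in the dark, in a stirred cuvette. Cells were preincubated with compound at the stated single concentration for 5 min at 37 °C before ATP stimulation. Ca²⁺ influx was read as the 340:380 nm excitation ratio at 500 nm emission, as percent inhibition. Three repeats.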

[2] = Inhibition of ATP-stimulated [Ca2+] influx into macrophages loaded with fluorescent indicator fura-2-acetoxymethyl at 500 nM concentration of compound; type: functional; conditions: Homo sapiens; method in brief: as §1
[3] = Inhibition of ATP-stimulated [Ca2+] influx into macrophages loaded with fluorescent indicator fura-2-acetoxymethyl at 1000 nM concentration of compound; type: functional; conditions: Homo sapiens
[4] = target: T1, P2X purinoceptor 7 (Homo sapiens, UniProt Q99572); experiment: Inhibitory concentration was evaluated against P2X purinoceptor 7
T1 sequence (Q99572 whole entry): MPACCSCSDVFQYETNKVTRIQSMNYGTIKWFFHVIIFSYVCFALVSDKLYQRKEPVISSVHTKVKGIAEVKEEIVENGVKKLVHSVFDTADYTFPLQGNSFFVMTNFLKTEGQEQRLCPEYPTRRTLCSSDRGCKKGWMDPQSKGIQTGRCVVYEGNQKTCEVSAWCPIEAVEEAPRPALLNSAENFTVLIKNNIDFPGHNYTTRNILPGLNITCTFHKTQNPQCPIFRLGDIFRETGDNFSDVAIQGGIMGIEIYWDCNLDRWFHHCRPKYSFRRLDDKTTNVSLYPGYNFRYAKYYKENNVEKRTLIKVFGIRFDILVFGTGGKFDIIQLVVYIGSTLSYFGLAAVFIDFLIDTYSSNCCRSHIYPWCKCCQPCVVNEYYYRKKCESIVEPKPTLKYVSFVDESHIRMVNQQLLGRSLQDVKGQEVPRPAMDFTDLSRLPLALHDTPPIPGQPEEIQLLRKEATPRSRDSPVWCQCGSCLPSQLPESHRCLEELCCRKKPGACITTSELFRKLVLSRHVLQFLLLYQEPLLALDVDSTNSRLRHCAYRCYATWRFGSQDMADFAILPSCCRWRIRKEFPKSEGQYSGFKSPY
Method in brief: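 Human macrophage cells (10⁶/mL, washed, in HEPES-buffered saline) were fura-2-AM loaded for 20 min at 37 °C in the dark. Compounds (25–500 nM) were preincubated 5 min at 37 °C before ATP-stimulated Ca²⁺ influx was measured fluorimetrically (340:380 nm excitation ratio, 500 nm emission). IC50 is the mean from dose-response curves of at least three experiments.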

IC50 [4] [nM]	Compound	inhibition at 0.05 µM [1] [%]	inhibition at 0.5 µM [2] [%]	inhibition at 1 µM [3] [%]
–	O=C([C@@H]1Cc2ccc(OS(=O)(=O)c3cccc4cnccc34)cc2CN1S(=O)(=O)c1cccc2cnccc12)N1CCN(c2ccccc2)CC1	1.66	34.5	25.8
13.4	CN([C@@H](Cc1ccc(OS(=O)(=O)c2cccc3cnccc23)cc1)C(=O)N1CCN(c2ccccc2)CC1)S(=O)(=O)c1cccc2cnccc12	94.4	100	100
–	O=C([C@@H]1Cc2ccc(OS(=O)(=O)c3cccc4cccnc34)cc2CN1S(=O)(=O)c1cccc2cccnc12)N1CCN(c2ccccc2)CC1	6.9	3.4	0
–	O=C([C@@H]1Cc2ccc(OS(=O)(=O)c3cccc4ccccc34)cc2CN1S(=O)(=O)c1cccc2ccccc12)N1CCN(c2ccccc2)CC1	0	0	0
–	O=C([C@@H]1Cc2ccc(OS(=O)(=O)c3cccc4ncccc34)cc2CN1S(=O)(=O)c1cccc2ncccc12)N1CCN(c2ccccc2)CC1	59	72.4	66

From ChEMBL document CHEMBL1133321, “Synthesis of conformationally constrained analogues of KN62, a potent antagonist of the P2X7-receptor” (Bioorg Med Chem Lett, 2000)
